Broadly, the pIC50 is the IC50 on a negative log10 scale, so that one unit is a factor of ten. Read a low pIC50 as a large IC50. The term half-life denotes the time needed for the level to fall by half in the phase considered. Read a low half-life as fast loss.

pIC50: −log10 of the molar value.

One data set addresses Cholinesterase (Homo sapiens, UniProt P06276). Briefly: Inhibition of human Butyrylcholinesterase. Put shortly:
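Compounds in Tween 80/EtOH 3:1 were diluted in half-log steps to 0.3 nM–[…] final and preincubated with enzyme in pH 8.0 buffer for 30 min at RT. Run on four occasions. IC50 from logit activity versus log concentration.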

In another data set the target is Acetylcholinesterase (Homo sapiens, UniProt P22303). Briefly: Inhibition of human acetylcholinesterase from erythrocytes (RBC).
The nature of data set [1]: In vivo half life of the compound. In kind it is ADME, organism-based.

Cholinesterase, sequence (P06276 whole entry): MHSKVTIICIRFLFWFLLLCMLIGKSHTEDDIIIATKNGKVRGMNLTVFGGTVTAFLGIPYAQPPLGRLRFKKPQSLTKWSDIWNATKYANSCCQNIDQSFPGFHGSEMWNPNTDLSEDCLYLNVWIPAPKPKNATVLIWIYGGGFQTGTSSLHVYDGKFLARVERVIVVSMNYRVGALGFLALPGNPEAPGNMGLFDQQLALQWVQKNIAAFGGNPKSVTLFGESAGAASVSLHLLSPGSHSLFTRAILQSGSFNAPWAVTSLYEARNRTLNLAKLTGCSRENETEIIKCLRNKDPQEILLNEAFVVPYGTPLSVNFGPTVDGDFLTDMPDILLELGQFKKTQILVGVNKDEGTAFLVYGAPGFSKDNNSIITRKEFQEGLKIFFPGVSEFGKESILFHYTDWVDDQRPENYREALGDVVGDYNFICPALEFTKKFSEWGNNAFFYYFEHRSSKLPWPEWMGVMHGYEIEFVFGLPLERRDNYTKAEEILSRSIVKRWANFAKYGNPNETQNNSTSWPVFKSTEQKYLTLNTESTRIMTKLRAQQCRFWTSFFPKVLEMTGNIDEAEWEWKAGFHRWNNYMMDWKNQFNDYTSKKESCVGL
Acetylcholinesterase, sequence (P22303 whole entry): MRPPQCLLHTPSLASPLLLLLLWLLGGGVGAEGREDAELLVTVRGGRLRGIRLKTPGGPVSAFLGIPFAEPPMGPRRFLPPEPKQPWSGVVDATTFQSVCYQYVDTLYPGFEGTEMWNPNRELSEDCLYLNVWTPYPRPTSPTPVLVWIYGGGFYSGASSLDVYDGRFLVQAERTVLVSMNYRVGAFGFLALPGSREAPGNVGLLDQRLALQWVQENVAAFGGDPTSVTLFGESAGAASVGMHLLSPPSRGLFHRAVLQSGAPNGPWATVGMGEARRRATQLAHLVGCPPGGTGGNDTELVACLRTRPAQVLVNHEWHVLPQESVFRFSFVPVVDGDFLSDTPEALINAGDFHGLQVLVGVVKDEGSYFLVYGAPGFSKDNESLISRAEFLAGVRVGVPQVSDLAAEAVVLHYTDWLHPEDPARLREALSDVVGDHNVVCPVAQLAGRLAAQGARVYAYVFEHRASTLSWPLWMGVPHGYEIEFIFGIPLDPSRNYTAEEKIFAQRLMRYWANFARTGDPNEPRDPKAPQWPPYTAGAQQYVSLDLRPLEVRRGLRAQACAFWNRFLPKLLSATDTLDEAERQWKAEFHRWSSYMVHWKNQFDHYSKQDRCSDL

For the compound `CN1CC[C@]2(C)c3cc(OC(=O)Nc4ccccc4)ccc3N(Cc3ccccc3)C12` (stereo not given in full), the results for the pIC50 on Cholinesterase and against Acetylcholinesterase were 5.15 and 4.95, respectively.

At Cholinesterase, `CN1CC[C@@]2(C)c3cc(OC(=O)Nc4ccccc4)ccc3NC12` (stereo not given in full) showed a pIC50 of 6.29.

As for `CN1CC[C@]2(C)c3cc(OC(=O)Nc4ccccc4)ccc3N(C)C12` (stereo not given in full), the pIC50 was 4.63 at Cholinesterase and 5.46 against Acetylcholinesterase.

Turning to `CNC(=O)Oc1ccc2c(c1)[C@]1(C)CCN(C)C1N2` (stereo not given in full), the pIC50 was 8.17 against Cholinesterase and 7.25 against Acetylcholinesterase.

As to `CNC(=O)Oc1ccc2c(c1)[C@]1(C)CCN(C)[C@@H]1N2C` [PHYSOSTIGMINE], the half-life in data set [1] was 1 h.

With `CNC(=O)Oc1ccc2c(c1)[C@]1(C)CCN(C)C1N2C=O` (stereo not given in full), the pIC50 at Cholinesterase was 7.34; on Acetylcholinesterase, 6.41.

Regarding `CNC(=O)Oc1ccc2c(c1)[C@@]1(C)CCN(C)C1N2Cc1ccccc1` (stereo not given in full), the pIC50 at Cholinesterase was 5.80; at Acetylcholinesterase it was 5.55.

In the case of `CN1CC[C@]2(C)c3cc(OC(=O)Nc4ccccc4)ccc3NC12` (stereo not given in full), the pIC50 is 5.76 at Cholinesterase and 5.25 against Acetylcholinesterase.

In the case of `CNC(=O)Oc1ccc2c(c1)[C@@]1(C)CCN(C)C1N2` (stereo not given in full), the pIC50 against Cholinesterase is 5.95; against Acetylcholinesterase, 5.66.

Take `CN1CC[C@@]2(C)c3cc(OC(=O)Nc4ccccc4)ccc3N(C)C12` (stereo not given in full): the pIC50 on Cholinesterase is 5.89; at Acetylcholinesterase it was 7.62. The compound further showed a half-life in data set [1] of 8 h.

Consider `CN1CC[C@@]2(C)c3cc(OC(=O)Nc4ccccc4)ccc3N(Cc3ccccc3)C12` (stereo not given in full), for which the figures for the negative logarithm of the IC50 (pIC50) against Cholinesterase and against Acetylcholinesterase were 7.07 and 6.61, respectively.

On to `CNC(=O)Oc1ccc2c(c1)[C@]1(C)CCN(C)C1N2Cc1ccccc1` (stereo not given in full), for which the pIC50 against Cholinesterase is 7.66; at Acetylcholinesterase, 6.79.

In the case of `CN1CC[C@@]2(C)c3cc(OC(=O)Nc4ccccc4)ccc3N(C=O)C12` (stereo not given in full), the results for the pIC50 against Cholinesterase and at Acetylcholinesterase were 5.83 and 6.11, respectively.

Values taken from ChEMBL document CHEMBL1130392, “Total syntheses and anticholinesterase activities of (3aS)-N(8)-norphysostigmine, (3aS)-N(8)-norphenserine, their antipodal isomers, and other N(8)-substituted analogues” (J Med Chem, 1997).
